In ChEMBL document CHEMBL1144851, “Opioids and efflux transporters. Part 2: P-glycoprotein substrate activity of 3- and 6-substituted morphine analogs” (J Med Chem, 2008):

Tests used:
[1] = biological target: Mu-type opioid receptor (Homo sapiens, UniProt P35372); test: Displacement of [3H]diprenorphine from recombinant mu opioid receptor expressed in C6 cells; assay type: cell-based
[2] = biological target: Delta-type opioid receptor (Homo sapiens, UniProt P41143); test: Displacement of [3H]diprenorphine from recombinant delta opioid receptor expressed in C6 cells; assay type: cell-based
Delta-type opioid receptor, sequence (P41143 whole entry): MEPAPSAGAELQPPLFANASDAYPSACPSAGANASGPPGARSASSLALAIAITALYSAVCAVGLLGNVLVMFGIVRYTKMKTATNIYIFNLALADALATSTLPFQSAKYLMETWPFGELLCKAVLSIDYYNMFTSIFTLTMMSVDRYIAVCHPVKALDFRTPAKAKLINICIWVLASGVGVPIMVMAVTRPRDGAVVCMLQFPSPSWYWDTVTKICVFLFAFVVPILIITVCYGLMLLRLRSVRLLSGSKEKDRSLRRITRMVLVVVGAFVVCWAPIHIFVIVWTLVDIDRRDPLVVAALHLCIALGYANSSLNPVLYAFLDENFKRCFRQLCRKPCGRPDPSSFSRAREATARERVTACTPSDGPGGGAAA
Summary of the method: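 Competitive binding against [3H]diprenorphine in membranes of C6 rat glioma cells expressing recombinant δ opioid receptor; Ki from three experiments run in duplicate, mean ± SEM.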

[3] = Selectivity for recombinant mu opioid receptor over recombinant kappa opioid receptor
Summary of the method: (§1)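 Ratios of Ki values from [3H]diprenorphine displacement in membranes of C6 rat glioma cells expressing µ or δ receptors and CHO cells expressing κ receptor; three experiments in duplicate.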

[4] = biological target: Kappa-type opioid receptor (Homo sapiens, UniProt P41145); test: Displacement of [3H]diprenorphine from recombinant kappa opioid receptor expressed in CHO cells; assay type: cell-based
Kappa-type opioid receptor, sequence (P41145 whole entry): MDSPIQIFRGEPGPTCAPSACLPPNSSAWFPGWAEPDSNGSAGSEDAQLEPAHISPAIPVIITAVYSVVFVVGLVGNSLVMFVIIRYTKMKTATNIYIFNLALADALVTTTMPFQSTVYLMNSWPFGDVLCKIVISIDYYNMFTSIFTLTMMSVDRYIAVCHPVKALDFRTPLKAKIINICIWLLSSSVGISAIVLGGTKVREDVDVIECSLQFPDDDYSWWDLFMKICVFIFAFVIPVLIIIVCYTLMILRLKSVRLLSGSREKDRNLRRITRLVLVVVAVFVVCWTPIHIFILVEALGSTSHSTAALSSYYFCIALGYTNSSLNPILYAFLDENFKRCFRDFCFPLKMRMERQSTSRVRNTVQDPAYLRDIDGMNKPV

[5] = Selectivity for recombinant mu opioid receptor over recombinant delta opioid receptor; summary of the method: as §1
[6] = biological target: ATP-dependent translocase ABCB1 (Homo sapiens, UniProt P08183); test: Effect on human recombinant Pgp-mediated ATP consumption assessed as inhibition of ATPase activity at 200 uM by Pgp-Glo assay
ATP-dependent translocase ABCB1, sequence (P08183 whole entry): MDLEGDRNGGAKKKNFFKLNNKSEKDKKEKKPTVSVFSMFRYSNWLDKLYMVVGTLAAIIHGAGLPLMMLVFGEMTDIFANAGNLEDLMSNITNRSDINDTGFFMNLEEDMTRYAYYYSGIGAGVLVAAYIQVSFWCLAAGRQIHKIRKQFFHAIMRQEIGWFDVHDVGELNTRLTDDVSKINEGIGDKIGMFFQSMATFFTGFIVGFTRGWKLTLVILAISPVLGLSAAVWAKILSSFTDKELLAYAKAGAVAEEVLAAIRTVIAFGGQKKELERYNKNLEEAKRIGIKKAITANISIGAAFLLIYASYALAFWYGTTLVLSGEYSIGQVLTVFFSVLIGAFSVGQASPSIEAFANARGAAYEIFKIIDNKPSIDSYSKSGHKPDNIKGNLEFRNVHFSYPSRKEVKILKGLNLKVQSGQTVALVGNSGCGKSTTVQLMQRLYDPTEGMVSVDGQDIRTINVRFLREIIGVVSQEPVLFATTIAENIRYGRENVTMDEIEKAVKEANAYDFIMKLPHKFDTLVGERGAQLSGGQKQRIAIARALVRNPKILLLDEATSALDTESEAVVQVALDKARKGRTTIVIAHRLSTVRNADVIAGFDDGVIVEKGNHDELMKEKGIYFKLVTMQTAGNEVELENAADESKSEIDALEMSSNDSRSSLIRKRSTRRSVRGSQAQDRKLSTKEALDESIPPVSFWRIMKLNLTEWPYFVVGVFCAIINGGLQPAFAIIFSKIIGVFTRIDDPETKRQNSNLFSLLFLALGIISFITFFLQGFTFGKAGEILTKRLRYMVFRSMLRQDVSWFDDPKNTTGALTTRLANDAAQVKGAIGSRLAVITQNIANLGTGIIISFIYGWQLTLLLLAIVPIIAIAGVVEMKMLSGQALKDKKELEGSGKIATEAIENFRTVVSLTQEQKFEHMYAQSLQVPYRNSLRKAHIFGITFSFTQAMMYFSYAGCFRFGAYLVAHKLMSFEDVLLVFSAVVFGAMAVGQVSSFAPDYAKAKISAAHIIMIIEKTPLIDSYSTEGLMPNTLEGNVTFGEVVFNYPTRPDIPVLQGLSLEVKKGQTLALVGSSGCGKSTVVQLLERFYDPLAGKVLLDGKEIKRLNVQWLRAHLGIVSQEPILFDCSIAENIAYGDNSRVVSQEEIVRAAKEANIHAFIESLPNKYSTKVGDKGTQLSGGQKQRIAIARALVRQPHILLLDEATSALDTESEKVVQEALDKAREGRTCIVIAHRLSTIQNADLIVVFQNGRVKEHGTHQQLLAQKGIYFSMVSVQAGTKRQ
Summary of the method: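 Recombinant human P-gp incubated with 200 µM compound in P-gp-Glo buffer, four wells each; started with MgATP (10 mM), quenched after 40 min with firefly luciferase ATP detection reagent, luminescence read 60 min later. Untreated, vanadate (100 µM) and verapamil (200 µM) controls; mean ± SEM, t-test.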

[7] = tested on: Mus musculus; test: Antinociceptive activity in sc dosed mouse by hot plate assay; assay type: functional
Summary of the method: (§2)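 Mice, test compound given subcutaneously; antinociception measured in tail-flick, p-phenylquinone writhing and hot plate assays following CPDD Drug Evaluation Committee protocols. ED50 (mg/kg) with 95% confidence limits.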

[8] = tested on: Mus musculus; test: Antinociceptive activity in sc dosed mouse by tail flick assay; assay type: functional; summary of the method: as §2
[9] = tested on: Mus musculus; test: Antinociceptive activity in sc dosed mouse by p-phenylquinone writhing assay; assay type: functional; summary of the method: as §2

Mu-type opioid receptor, sequence (P35372 whole entry): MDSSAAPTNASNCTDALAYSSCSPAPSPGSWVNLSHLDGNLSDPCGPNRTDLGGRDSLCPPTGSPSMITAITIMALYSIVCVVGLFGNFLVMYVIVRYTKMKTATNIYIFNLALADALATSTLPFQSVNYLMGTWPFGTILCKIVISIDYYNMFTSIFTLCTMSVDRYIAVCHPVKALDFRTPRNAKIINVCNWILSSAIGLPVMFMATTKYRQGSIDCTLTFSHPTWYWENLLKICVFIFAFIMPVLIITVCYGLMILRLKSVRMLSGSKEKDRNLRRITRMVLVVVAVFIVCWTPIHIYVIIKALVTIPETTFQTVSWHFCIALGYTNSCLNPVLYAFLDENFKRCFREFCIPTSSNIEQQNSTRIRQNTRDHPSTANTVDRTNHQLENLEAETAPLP

Row | Structure (SMILES) | Ki [1] | Ki [2] | Ratio Ki [3] | Ki [4] | Ratio Ki [5] | Activity [6] | ED50 [7] | ED50 [8] | ED50 [9]
1 | CN1CC[C@]23c4c5cccc4O[C@H]2CCC[C@H]3[C@H]1C5 | 22.9 nM | 0.241 µM | 26 | 0.589 µM | 11 | – | – | – | –
2 | CN1CC[C@]23c4c5ccc(O)c4O[C@H]2CC=C[C@H]3[C@H]1C5 | 2.1 nM | 0.0118 µM | 16 | 0.0455 µM | 4 | Active | 0.33 mg/kg | 0.2 mg/kg | 0.03 mg/kg
3 | COc1ccc2c3c1O[C@H]1[C@@H](OC)C=C[C@H]4[C@@H](C2)N(C)CC[C@@]341 | 1910 nM | 4.41 µM | 3 | 5.43 µM | 2 | – | – | – | –
4 | CN1CC[C@]23c4c5cccc4O[C@H]2[C@@H](O)CC[C@H]3[C@H]1C5 | 122 nM | 5.25 µM | 40 | 4.91 µM | 43 | Active | – | – | –
5 | COc1ccc2c3c1O[C@H]1CC=C[C@H]4[C@@H](C2)N(C)CC[C@]314 | 305 nM | 4.52 µM | 10 | 3.09 µM | 15 | Active | – | – | –
6 | CO[C@H]1CC[C@H]2[C@H]3Cc4cccc5c4[C@@]2(CCN3C)[C@H]1O5 | 524 nM | 8.83 µM | 22 | 11.6 µM | 17 | – | – | – | –
7 | CO[C@H]1C=C[C@H]2[C@H]3Cc4ccc(O)c5c4[C@@]2(CCN3C)[C@H]1O5 [HETEROCODEINE] | – | 0.0658 µM | – | 0.0228 µM | – | – | – | – | –
